# Hits are enriched below; roughly 3.1% of the tested compounds scored in any of these assays.
# T cruzi inh: blocks replication of Trypanosoma cruzi; T. cruzi beta-gal in NIH3T3, luminescence, 90 h; AID 1885; actives 1.4% (n = 300,000); inhibition, % (no concentration beside the values);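 active means mean inhibition across valid replicates above about 55%, limit read from the data; inconclusive means mean below that limit but half or more replicates reach it; inactive means mean below it, under half of replicates reach it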;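 further: signal also drops with host cell toxicity which is not excluded here; higher percent means less beta-gal luminescence so fewer parasites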
#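 System: NIH/3T3 fibroblasts plus reporter T. cruzi. Medium: DMEM plus 2% FBS. Probe or stimulus: 5000 reporter trypomastigotes per well. Compound: single 50 nL compound addition per well in DMSO. Incubation: co-culture of at least 90 h after 3 h attachment. Detection: GalScreen β-gal luminescence, detergent lysis, 60 min. Evaluation: parasite load inhibition, %.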
# HIF act: HIF pathway transcriptional activation; U2OS HRE-luciferase reporter, luminescence; normalized: DMSO 0%, desferrioxamine 100%; actives 0.32% (n = 300,000); activation, % at 7.5 µM (by protocol); AID 1910;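 active means mean activation of at least 10% of the iron chelator positive control signal, with at least half of replicates also reaching 10%; inconclusive means mean and replicate majority disagree about reaching 10%; inactive means mean and most replicates under 10%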
# Calb FLC: affects C. albicans growth with fluconazole; C. albicans CaCi-2 + fluconazole, Alamar Blue growth, 48 h; growth inhibition, % (no concentration beside the values); actives 0.57% (n = 300,000);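 active means growth inhibition above about 58% in most replicates, limit read from the data, passing the limit was not always enough; inconclusive means exactly half the replicates above a set limit; inactive means most replicates below a set limit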;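 further: all wells also contain fluconazole at 8 µg/ml as a sub-toxic cotreatment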
# Beta cell apopt: blocks beta cell apoptosis | AID 435005 | protection from apoptosis, % (no concentration beside the values) | actives 0.8% (n = 300,000) | INS-1E cytokine-induced death, ATP luminescence, 48 h; percent of positive-control rescue, neutral wells zero;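 active means Every replicate reaches about 75%, or at least half do and their mean reaches it too, limit read from the data; inconclusive means At least half of replicates reach the limit but their mean does not; inactive means Under half of replicates reach the limit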;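 further: higher means more ATP so stronger rescue from cytokine killing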
# PolyA inhibitor: blocks polyadenylation in yeast reporter cells. activity score, % at 12 µM. actives 0.02% (n = 300,000). AID 1875. S. cerevisiae SKY197-pL101 polyadenylation reporter, beta-gal luminescence; efflux-impaired pdr1/pdr3 knockout yeast; score 100 = 6 SD above DMSO;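 active means lowest replicate activity score at least 50, where 100 means six control SD above control mean; inconclusive means lowest score under 50 but half or more replicates reach 50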;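 further: yeast exposed to compound for 9 h at 30 °C; higher score means more reporter readthrough which indicates perturbed polyadenylation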
# CSC inhib: cancer stem cell inhibition; cancer stem cell-like cells viability, luminescence; actives 1.1% (n = 300,000); inhibition, % at 7.5 µM; in the data active means inhibition above about 75%; inconclusive means no clear call, values can overlap the other calls; tested in HMLE shEcad cells
# Hits are given with their value; 0 = inactive; ? = inconclusive; - = no result given.
SMILES,T cruzi inh,HIF act,Calb FLC,Beta cell apopt,PolyA inhibitor,CSC inhib
CN(C)c1ccc(/C=C/c2nc3ccccc3c(=O)[nH]2)cc1,0,0,0,0,0,84
COc1ccc(-c2cc(-c3nc4ccccn4c3NCc3ccccc3)ccc2OC)cc1,-,-,-,125.0,-,97.7
Cc1ncc(CO)c(/C=N/NC(=S)Nc2ccc(Cl)c(Cl)c2)c1O,0,0,110,0,0,0
C[C@H](CO)N1C[C@H](C)[C@@H](CN(C)Cc2ccc(Oc3ccccc3)cc2)Oc2c(NS(=O)(=O)c3cn(C)cn3)cccc2C1=O,-,-,-,0,-,0
Cc1ccc(-c2nc(NCc3ccco3)c3ccccc3n2)cc1,0,0,0,0,0,96
O=C(c1ccc(Cl)cc1)C1CCCN(Cc2cccn2-c2cccnc2)C1 (stereo not drawn),58,0,0,0,0,0
O=C1c2ccccc2-n2c1nc1ccccc1c2=O,0,0,0,0,0,0
COc1ccc(-c2nn(CCC(=O)O)cc2/C=C2\SC(N)=NC2=O)cc1OC,0,0,0,0,0,0
CN(Cc1ccco1)c1ncnc2ccc(-c3ccc4c(ccn4C)c3)cc12,-,-,-,0,-,83.5
O=C(NC(Cc1ccccc1)C(=O)O)C1CCN(S(=O)(=O)c2ccccc2C(F)(F)F)CC1 (stereo not drawn),0,0,0,0,0,0
Cc1nc2c(-c3ccc(Cl)cc3)c(C)[nH]n2c(=O)c1Cc1ccccc1,63,0,0,98,0,0
CO/N=C/c1cccn1-c1nccc(N(C)C)c1C#N,0,0,0,0,0,0
C=CCOc1ccccc1CN(C(=O)CCl)c1ccc2c(c1)OCO2,0,0,0,0,0,0
COc1ccc(NC(=O)C2CCN(S(=O)(=O)c3ccc(N4CCCC4=O)cc3)CC2)cc1OC,0,0,0,0,0,0
O=[N+]([O-])c1ccc(S(=O)(=O)N2CCN(c3ccc(N4CCOCC4)nn3)CC2)cc1,60,0,0,0,0,0
COc1ccc(CNC(=O)C2CCCN(Cc3nc(-c4cccc(C)c4)oc3C)C2)cc1 (stereo not drawn),56.1,0,0,0,0,0
COCCCNC(=O)c1ccc(S(=O)(=O)c2ccc(Cl)cc2)c(NC(C)=O)c1,0,0,0,-,0,-
CC(=O)c1ccc(NC(=O)Nc2cccc3ccccc23)cc1,-,-,81,0,-,0
NC(=O)c1ccc(/C=N/O)[n+](Cc2ccccc2)c1,0,0,0,0,0,0
Cc1nn(-c2ccc(NC(=O)c3ccncc3)cc2)c(C)c1Cl,0,0,0,-,0,-
Cc1onc(-c2ccccc2)c1C(=O)N(CC(C)C)c1c(N)n(CC(C)C)c(=O)[nH]c1=O,-,-,-,0,-,-
COc1ccc2cc(-c3[nH]ncc3CN3CCCC3c3nonc3C)ccc2c1 (stereo not drawn),0,-,0,0,0,0
O=C1NN(c2ccc(F)cc2)C(=O)/C1=C/c1cccs1,0,0,100.7,0,0,0
CCOc1c(Br)cc(CNc2ccc3c(c2)OCCO3)cc1OC,0,0,0,0,0,0
COc1cccc(/C=N/NC(=O)CNC(=O)C(c2ccccc2)c2ccccc2)c1O,0,14,0,0,0,-
SMILES,T cruzi inh,HIF act,Calb FLC,Beta cell apopt,PolyA inhibitor,CSC inhib
CC(C)Oc1ccc(S(=O)(=O)N2CCCCC2)cc1NC(=O)CN1CCCC1c1cccs1 (stereo not drawn),-,-,-,92.0,-,0
CS(=O)(=O)c1cccc(-c2nnc(NC(=O)c3ccc4ncsc4c3)o2)c1,0,0,0,-,0,0
O=[N+]([O-])c1nn(-c2ccc3c(c2)OCCO3)n(O)c1=Nc1ccc(Cl)cc1,55,0,0,0,0,0
CC[n+]1c(C=C2C=C(C)OC(C)=C2)sc2ccccc21,73,0,108,-,0,-
CC(C)N1CCc2c(sc(NC(=O)c3ccc4ccccc4c3)c2C(N)=O)C1,0,0,0,0,0,78.6
CC(=O)NC(CC(=O)NC(C)c1ccc(Cl)cc1Cl)c1ccccc1 (stereo not drawn),0,0,0,0,0,0
Cc1ccc(-n2nc3c(=O)n(CCCC(=O)N4CCC(C(N)=O)CC4)nc(C)c3c2C)cc1,0,0,0,0,0,0
C(=N\c1ncnc2sccc12)/NOCc1ccccc1,0,0,0,0,95.4,0
CC(=O)Nc1ccc(C(=O)N/N=C/c2ccccc2OCc2ccccc2)cc1,0,0,0,0,0,0
CCOc1ccc(CN2CCC(C(=O)Nc3cccc(-c4ccn[nH]4)c3)CC2)cc1Cl,0,0,0,-,0,-
COc1ccc(CNC(=O)CN2C(=O)CSc3ccc(S(=O)(=O)N4CCCCC4)cc32)cc1,0,0,0,0,0,0
Cc1ccc(NC2CCCN(C(=O)Cc3nonc3C)C2)cc1C (stereo not drawn),0,0,0,0,0,0
Cc1n[nH]c(=O)c2c(NC(=O)CSc3nncs3)oc(C)c12,0,0,0,-,0,0
Cc1ccc(NC(=O)CSc2nc(=O)n(CCCN3CCOCC3)c3c2CCCC3)cc1,0,0,0,0,0,0
COC(=O)[C@H](Cc1c[nH]c2ccccc12)NC(=O)NCc1ccc(OC)cc1,0,0,0,0,0,0
CCC(C)NS(=O)(=O)c1ccc(NC(=O)C(Sc2ccccc2)c2ccccc2)cc1 (stereo not drawn),57.5,0,0,0,0,0
CC(C)Sc1nnc(NC(=O)c2ccc3c(c2)OCO3)s1,0,0,0,-,0,0
O=[N+]([O-])c1ccc(N2CCN(Cc3ccc([N+](=O)[O-])o3)CC2)cc1,0,0,133,0,0,0
COc1ccc2nc(C)cc(N/N=C/c3cccc(OC)c3O)c2c1,0,0,0,0,0,0
O=C(Nc1cccc(/C=C/c2nc3ccccc3c(=O)[nH]2)c1)c1ccccc1Cl,0,0,0,0,0,0
CCOC(=O)C1=C(c2ccccc2)NC(SCC(=O)Nc2ccc(C)cc2)=C(C#N)C1c1ccco1 (stereo not drawn),65,0,0,0,0,0
CN(C)C(CNc1ccc(C(F)(F)F)cc1[N+](=O)[O-])c1ccccc1 (stereo not drawn),0,0,0,0,0,-
O=c1c(Cc2c(F)cccc2Cl)c(O)ccn1CC1CCCO1 (stereo not drawn),0,0,0,0,0,0
O=C(NCC1CCCN(Cc2ccc3nonc3c2)C1)c1cccc(C(F)(F)F)c1 (stereo not drawn),58,0,0,0,0,0
Cc1ccc(-n2ncc3c(SCc4ccccn4)ncnc32)c(C)c1,0,0,0,0,0,0
Cc1nc(-c2ccccn2)nc(N2CCOCC2)c1Cl,0,0,0,0,0,0

# Source: PubChem (Broad Institute)
